# Source: PubChem
# Only some compounds are listed: those with a hit (about 5.8% of all), similar ones and a draw of the others.
# Pf Dd2 growth: inhibitors of Plasmodium falciparum Dd2 growth; P. falciparum Dd2 growth, SYBR Green, 72 h; hits give low values; activity change, % at 10 µM; hit rate 2.3% among 94,000; AID 1159554; in the data active means activity change below about -80%; inconclusive means no clear call, values can overlap the other calls
# GASC1 inh: KDM4C (human) demethylase inhibition; hit rate 0.15% among 96,000; GST-KDM4C 2-372, H3K9me3 peptide, LANCE TR-FRET; inhibition, % at 12.5 µM; Q9H3R0;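 active means mean replicate inhibition above about 25%, with at least 55% of replicates also reaching it, limit read from the data, passing the limit was not always enough; inconclusive means only one of those two conditions met; inactive means neither condition met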
#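 System: N-terminal GST-fused human GASC-1 (KDM4C) fragment, residues 2-372 / Amount: 10 nM GST-KDM4C in enzyme reaction / Also added: H3K9me3 peptide with Fe(II)/2OG / Times: 30 min demethylation and 1 h detection at room temperature / Signal: LANCE TR-FRET / Read-out basis: Fall in 671/618 emission ratio as inhibition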
# T cruzi growth-1: T. cruzi proliferation inhibition | T. cruzi beta-gal in NIH3T3, GalScreen luminescence, 90 h | inhibition, % at 8.34 µM | hit rate 5.9% among 77,000;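 active means mean inhibition above about 93%, with at least 55% of replicates each passing it, limit read from the data, passing the limit was not always enough; inconclusive means only one of those two conditions holds; inactive means neither condition holds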
# IDH1 R132H inh: inhibitors of human IDH1 R132H; O75874; hit rate 0.18% among 70,000; IDH1 R132H reductase, diaphorase/resazurin fluorescence, 60 min; inhibition, % at 10 µM; in the data active means inhibition above about 34%; inconclusive means no clear call, values can overlap the other calls; inactive means below about 11%;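 further: 0% = DMSO and 100% = no enzyme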
# Target sequence (O75874 whole entry R132H): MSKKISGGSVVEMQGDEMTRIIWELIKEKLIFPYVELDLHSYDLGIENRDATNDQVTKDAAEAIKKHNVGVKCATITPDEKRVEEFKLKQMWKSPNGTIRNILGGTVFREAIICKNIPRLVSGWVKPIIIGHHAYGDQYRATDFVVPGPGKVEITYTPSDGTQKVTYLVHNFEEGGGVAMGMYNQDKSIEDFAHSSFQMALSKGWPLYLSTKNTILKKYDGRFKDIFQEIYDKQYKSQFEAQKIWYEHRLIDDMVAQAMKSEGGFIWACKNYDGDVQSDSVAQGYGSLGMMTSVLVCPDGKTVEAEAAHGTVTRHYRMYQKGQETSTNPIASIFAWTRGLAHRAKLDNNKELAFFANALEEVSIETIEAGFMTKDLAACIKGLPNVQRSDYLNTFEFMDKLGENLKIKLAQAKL
# T cruzi growth-2: inhibitors of T. cruzi proliferation | hit rate 72% among 5,600 | inhibition, % at 8.35 µM | shares compounds with T cruzi growth-1 | T. cruzi beta-gal in NIH3T3, GalScreen luminescence, 90 h;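 active means mean replicate inhibition above about 95% and at least 55% of replicates individually reaching it, limit read from the data; inconclusive means only one of the two criteria is met; inactive means neither criterion is met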
# T cruzi growth-3: blocks T. cruzi growth in NIH3T3 host cells. shares compounds with T cruzi growth-1. T. cruzi beta-gal in NIH3T3, GalScreen luminescence, 90 h. inhibition, % at 2.09 µM. hit rate 21% among 5,600. AID 651740;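 active means mean inhibition above about 95%, with at least 55% of replicates also reaching it, limit read from the data; inconclusive means meets just one of the two conditions; inactive means meets neither condition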;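 further: plate controls were neutral control median for no effect and positive control median for full effect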
# NIH3T3 tox: cytotoxicity in mouse NIH/3T3 fibroblasts | NIH/3T3 viability, CellTiter-Glo ATP luminescence, 90 h | hit rate 14% among 5,600 | shares compounds with T cruzi growth-1 | cytotoxicity (signal decrease), % at 8.35 µM;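 active means mean signal decrease across replicates above about 35% based on untreated-well scatter, with enough replicates individually passing, limit read from the data; inconclusive means no rule stated though some were filed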;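 further: 0% = median of neutral control wells and 100% = median of positive control wells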
# NIH3T3 tox 2: cytotoxicity in mouse NIH/3T3 fibroblasts. shares compounds with T cruzi growth-1. NIH/3T3 viability, CellTiter-Glo ATP luminescence, 90 h. inhibition, % at 24.9 µM. hit rate 56% among 5,600. AID 651744;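 active means mean loss of cell viability signal at or above a set limit, and enough replicates individually reaching it; inconclusive means meets only the mean limit or only the replicate share; inactive means meets neither condition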;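 further: 0% = median of neutral control wells and 100% = median of positive control wells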
# The depositor's hits bear a star; ? = inconclusive; . = no result shown.
SMILES,Pf Dd2 growth,GASC1 inh,T cruzi growth-1,IDH1 R132H inh,T cruzi growth-2,T cruzi growth-3,NIH3T3 tox,NIH3T3 tox 2
CC(C)C#Cc1ccc2c(c1)O[C@@H](CN(C)Cc1ccccn1)[C@H](C)CN([C@@H](C)CO)S2(=O)=O,-66,.,?,.,108*,51,55*,95*
Cc1ccc(S(=O)(=O)Nc2ccc3c(c2)C(=O)N([C@H](C)CO)C[C@H](C)[C@@H](CN(C)S(=O)(=O)c2ccc(C)cc2)OCCCC[C@H](C)O3)cc1,-67,0,98*,.,97*,54,75*,59*
O=C(C[C@@H]1CC[C@H]2[C@@H](COC[C@H](O)CN2Cc2ccc3c(c2)OCO3)O1)Nc1ccccc1,-14,1,41,.,.,.,.,.
O=C(C[C@H]1CC[C@@H]2[C@H](COC[C@H](O)CN2C(=O)Nc2ccc(Cl)cc2)O1)NCCc1ccncc1,10,0,109*,.,91,83,10,25
C[C@@H]1CN([C@@H](C)CO)S(=O)(=O)c2ccc(Br)cc2O[C@@H]1CN(C)S(=O)(=O)c1ccccc1,8,1,.,0,.,.,.,.
O=C(C[C@@H]1CC[C@@H]2[C@H](COC[C@H](O)CN2S(=O)(=O)c2ccccc2)O1)NCc1ccc(-c2ccccc2)cc1,-41,-1,52,.,.,.,.,.
C[C@H](CO)N1C[C@H](C)[C@H](CN(C)Cc2ccccc2)Oc2c(NS(=O)(=O)c3cccs3)cccc2C1=O,-40,2,31,1,.,.,.,.
CO[C@@H]1CN(C)C(=O)c2ccc(NC(=O)c3nc4ccccc4s3)cc2OC[C@H](C)N(Cc2cccnc2)C[C@H]1C,-53,-3,69,.,.,.,.,.
Cc1ccc(S(=O)(=O)N(C)C[C@H]2Oc3c(NC(=O)c4nc5ccccc5s4)cccc3C(=O)N([C@@H](C)CO)C[C@@H]2C)cc1,-66,10,115*,.,?,93,10,44*
Cc1noc(C)c1S(=O)(=O)N(C)C[C@@H]1OCCCC[C@H](C)Oc2ccc(NS(=O)(=O)c3ccc(F)cc3)cc2C(=O)N([C@H](C)CO)C[C@@H]1C,-38,0,108*,5,100*,32,-3,25
COCC(=O)Nc1ccc2c(c1)C(=O)N(C)[C@@H]1CC[C@@H](CC(=O)NCC3CC3)O[C@@H]1CO2,4,4,29,.,.,.,.,.
C[C@H](CO)N1C[C@H](C)[C@@H](CN(C)C(=O)Nc2cc(F)ccc2F)Oc2cc(C#CC3CCCC3)ccc2S1(=O)=O,-2,.,.,2,.,.,.,.
C[C@H](CO)N1C[C@H](C)[C@H](CN(C)Cc2ccc(-c3ccccc3)cc2)Oc2c(NC(=O)c3ccncc3)cccc2C1=O,-73,-1,99*,-10,105*,?,56*,47*
O=C(Nc1cc(F)ccc1F)N[C@H]1CC[C@@H](CCn2cc(C3CCCCC3)nn2)O[C@@H]1CO,4,0,.,0,.,.,.,.
C[C@@H]1CN([C@@H](C)CO)C(=O)c2cccc(NC(=O)c3ccncc3)c2O[C@H]1CN(C)Cc1ccc(-c2ccccc2)cc1,-28,3,105*,.,83,82,31,55*
CCC(=O)N1CC2(C1)[C@@H](c1ccc(-c3ccc(C)cc3)cc1)[C@H](CO)N2S(=O)(=O)CC,-11,-2,.,.,.,.,.,.
C[C@H](CO)N1C[C@H](C)[C@H](CN(C)Cc2cccc(F)c2)Oc2cc(C#Cc3ccccn3)ccc2S1(=O)=O,-79,-8,124*,.,103*,103*,-17,-20
C[C@@H]1CCCCO[C@@H](CN(C)C(=O)c2ccccc2)[C@H](C)CN([C@H](C)CO)C(=O)c2cc(NS(=O)(=O)c3ccc(Cl)cc3)ccc2O1,-30,-2,98*,.,111*,32,21,-2
C[C@H](CO)N1C[C@H](C)[C@@H](CN(C)Cc2ccccc2)OCCCC[C@H](C)Oc2ccc(NC(=O)NC3CCCCC3)cc2C1=O,-14,-1,?,.,?,54,15,48*
C[C@H](CO)N1C[C@H](C)[C@H](CN(C)C(=O)C2CCCCC2)Oc2ncc(C#CCc3ccccc3)cc2C1=O,-49,2,80,.,.,.,.,.
C[C@@H]1CCCCO[C@@H](CN(C)Cc2ccc(C(=O)Nc3ccccc3N)cc2)[C@@H](C)CN([C@H](C)CO)C(=O)c2cc(NS(=O)(=O)c3ccc(F)cc3)ccc2O1,-77,0,.,0,.,.,.,.
CN(C)CC(=O)N1CC[C@@H]2[C@H](CO)Nc3ccc(-c4ccc(C(=O)N(C)C)cc4)cc3[C@@H]21,7,0,60,.,.,.,.,.
Cc1ccc(-c2ccc3c(c2)O[C@H](CN(C)C(=O)NC(C)C)[C@H](C)CN([C@@H](C)CO)S3(=O)=O)cc1,20,-2,35,-4,.,.,.,.
CC(C)CC#Cc1ccc2c(c1)O[C@H](CN(C)CC1CC1)[C@H](C)CN([C@H](C)CO)S2(=O)=O,-46,-2,105*,-1,108*,63,13,106*
C[C@@H]1CN([C@H](C)CO)C(=O)c2cc(NC(=O)Cc3ccccc3)ccc2O[C@H]1CN(C)Cc1ccc(-c2ccccc2)cc1,-6,2,91,3,.,.,.,.
SMILES,Pf Dd2 growth,GASC1 inh,T cruzi growth-1,IDH1 R132H inh,T cruzi growth-2,T cruzi growth-3,NIH3T3 tox,NIH3T3 tox 2
COc1cccc(-c2ccc3c(c2)[C@H]2[C@H](CCN2C(=O)c2cnccn2)[C@H](CO)N3)c1,-12,5,74,.,.,.,.,.
C/C=C/c1ccc2c(c1)O[C@@H](CN(C)Cc1ccc(F)cc1)[C@H](C)CN([C@@H](C)CO)S2(=O)=O,-60,0,118*,0,99*,105*,54*,104*
N#Cc1cccc(-c2ccc([C@@H]3[C@@H](CO)N4CCCCN(C(=O)Nc5cccc(F)c5)C[C@H]34)cc2)c1,-26,2,115*,.,105*,65,27,104*
Cc1ccc(-c2ccc3c(c2)O[C@H](CN(C)Cc2ccncc2)[C@H](C)CN([C@H](C)CO)S3(=O)=O)cc1,-15,.,109*,52*,98*,75,49*,47*
COCCNC(=O)C[C@@H]1C[C@@H]2c3cc(NS(=O)(=O)c4ccc(F)cc4)ccc3O[C@@H]2[C@H](CO)O1,13,1,-34,0,.,.,.,.
COc1ccccc1C#Cc1ccc2c(c1)O[C@H](CN(C)Cc1ccncc1)[C@H](C)CN([C@H](C)CO)S2(=O)=O,-64,-1,112*,0,104*,84,28,7
COc1cccc(C#Cc2ccc3c(c2)[C@@H]2[C@@H](CCN2S(=O)(=O)c2ccccc2)[C@H](CO)N3)c1,-56,-4,.,.,.,.,.,.
